The target of data set [1] is T1, P2Y purinoceptor 1 (Meleagris gallopavo, UniProt P49652). In words: Antagonist activity at turkey P2Y1 receptor expressed in human 1321N1 cells assessed as inhibition of 2-MeS-ADP-induced increase in intracellular calcium concentration by dual-excitation spectrofluorimetric analysis. Type of data set: functional, cell-based. The procedure, abridged:
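Fura-2-loaded suspensions of stably transfected 1321N1 cells were assayed at 37 °C in HEPES-buffered saline pH 7.4 with 1 mM Ca2+ and Mg2+. […] [Ca2+]i was read by dual-excitation spectrofluorometry.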

The nature of data set [2]: Dissociation constant, pKa of the compound. It counts as physicochemical.
The nature of data set [3]: Chemical stability at physiological pH at 37 deg C assessed as hydrolysis half life by 31P NMR analysis. It counts as physicochemical.
Data set [4] in a line: Stability after 100 mins by HPLC-MS analysis in presence of calf intestine alkaline phosphatase. It counts as ADME. Conditions: cattle, isolated protein; call rule not given here.
Data set [5] in a line: Chemical stability assessed as hydrolysis half life at pH 1.4 by 31P NMR analysis. As to conditions: buffer. It counts as physicochemical.
In the next data set the test system is alkaline phosphatase. In words: Stability assessed as drug remaining after 12 mins by HPLC-MS analysis in presence of calf intestine alkaline phosphatase. Type of data set: ADME. As to conditions: cattle, read-out: Stability.
Data set [6] has as its target P2Y purinoceptor 1 (Rattus norvegicus, UniProt P49651). In words: Agonist activity at rat pancreas P2Y1 receptor assessed as enhancement of insulin secretion. Type of data set: functional.
In data set [7] the test system is Serum. In words: (§1) Metabolic stability in human serum assessed as hydrolysis half life at 40 mM measured for 6 days by HPLC. As to conditions: 144 h, 40000 µM. Type of data set: ADME, cell-free.
Another data set addresses P2Y purinoceptor 6 (Rattus norvegicus, UniProt Q63371). In words: Agonist activity at rat P2Y6 receptor expressed in human 1321N1 cells assessed as increase in intracellular calcium concentration by dual-excitation spectrofluorimetric analysis. Type of data set: functional, cell-based. The procedure, abridged:
(§2)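 1321N1 astrocytoma cells stably expressing the receptor (turkey P2Y1, human P2Y2, human P2Y4, rat P2Y6) were grown with G-418 selection. Fura-2-loaded cell suspensions were exposed at 37 °C in 10 mM HEPES-buffered saline pH 7.4 with 1 mM CaCl2 and 1 mM MgCl2. Peak [Ca2+]i rise was measured over a range of concentrations to derive EC50.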

The target in data set [8] is T2, Ectonucleoside triphosphate diphosphohydrolase 1 (Bos taurus) (UniProt O18956).
T2 sequence (whole entry): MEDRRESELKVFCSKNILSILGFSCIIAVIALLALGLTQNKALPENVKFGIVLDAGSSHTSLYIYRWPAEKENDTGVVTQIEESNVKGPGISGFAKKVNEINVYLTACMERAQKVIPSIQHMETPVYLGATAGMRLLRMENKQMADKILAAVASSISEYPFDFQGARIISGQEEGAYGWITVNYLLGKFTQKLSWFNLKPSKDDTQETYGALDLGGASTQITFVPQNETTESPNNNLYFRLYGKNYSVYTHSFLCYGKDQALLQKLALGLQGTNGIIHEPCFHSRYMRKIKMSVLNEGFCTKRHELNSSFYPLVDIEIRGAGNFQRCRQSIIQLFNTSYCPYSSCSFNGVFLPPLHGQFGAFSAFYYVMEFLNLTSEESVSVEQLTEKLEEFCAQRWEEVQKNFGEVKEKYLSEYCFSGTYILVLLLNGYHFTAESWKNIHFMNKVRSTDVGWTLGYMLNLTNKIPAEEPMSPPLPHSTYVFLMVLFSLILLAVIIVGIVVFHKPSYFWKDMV
In words: Activity of bovine spleen NTPDase 1 assessed as drug hydrolysis at 100 uM after 7 mins by malachite green colorimetric assay relative to ATP. Type of data set: tissue-based. The arrangement: scale not given: the % may be the effect or the level left.

The target of data set [9] is P2Y purinoceptor 1 (Rattus norvegicus) (UniProt P49651). In words: Agonist activity at rat pancreas P2Y1 receptor assessed as enhancement of insulin secretion relative to basal level. It counts as functional.
A short description of data set [10]: Chemical stability assessed as hydrolysis half life at 1.6 mg at pH 1.4 measured at 7 to 17 hrs interval for 5 days by HPLC-MS analysis. Type of data set: physicochemical. The gist of the method:
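1.6 mg in 0.2 M HCl/KCl buffer with pH brought to 1.4, held at 37 °C. Sampled at 7–17 h intervals for 5 days by HPLC-ESI-MS on C18 with TEAA/MeOH gradient. Peak area versus time was fit to pseudo-first-order decay for t1/2.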

The nature of data set [11]: Stability at 77 ug/ml after 30 mins by HPLC in presence of calf intestine alkaline phosphatase. It counts as ADME. Conditions: cattle, isolated protein, 0.5 h.
A short description of data set [12]: as §1. It counts as ADME, cell-free.
For data set [13], the target named is T1, P2Y purinoceptor 1. In words: Agonist activity at turkey P2Y1 receptor expressed in human 1321N1 cells assessed as increase in intracellular calcium concentration by dual-excitation spectrofluorimetric analysis. It counts as functional, cell-based.
In data set [14] the test system is Serum. In words: Metabolic stability in human serum assessed as hydrolysis half life at 0.25 mM measured for 18 hrs by HPLC. Type of data set: ADME, cell-free. As to conditions: 250 µM. The procedure, abridged:
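Serum from healthy-donor whole blood (12 h at 4 °C, spun 1500 × g for 15 min, stored at −80 °C) was diluted 1:3 in RPMI-1640 and incubated with the nucleotide at 37 °C. Samples were acid-quenched (0.6 M HCl), spun, neutralised with 4 M KOH and freeze-dried. They were run on C18 HPLC with a KH2PO4 pH 4.5/acetonitrile gradient. t1/2 came from the change in peak integration over time.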

The next data set concerns the target P2Y purinoceptor 4 (Homo sapiens, UniProt P51582). In words: Agonist activity at human P2Y4 receptor expressed in human 1321N1 cells assessed as increase in intracellular calcium concentration by dual-excitation spectrofluorimetric analysis. Type of data set: functional, cell-based. The procedure, abridged:
as §2

For another data set, the target named is P2Y purinoceptor 2 (Homo sapiens, UniProt P41231). In words: Agonist activity at human P2Y2 receptor expressed in human 1321N1 cells assessed as increase in intracellular calcium concentration by dual-excitation spectrofluorimetric analysis. It counts as functional, cell-based. The gist of the method:
as §2

T1 sequence (P49652 whole entry): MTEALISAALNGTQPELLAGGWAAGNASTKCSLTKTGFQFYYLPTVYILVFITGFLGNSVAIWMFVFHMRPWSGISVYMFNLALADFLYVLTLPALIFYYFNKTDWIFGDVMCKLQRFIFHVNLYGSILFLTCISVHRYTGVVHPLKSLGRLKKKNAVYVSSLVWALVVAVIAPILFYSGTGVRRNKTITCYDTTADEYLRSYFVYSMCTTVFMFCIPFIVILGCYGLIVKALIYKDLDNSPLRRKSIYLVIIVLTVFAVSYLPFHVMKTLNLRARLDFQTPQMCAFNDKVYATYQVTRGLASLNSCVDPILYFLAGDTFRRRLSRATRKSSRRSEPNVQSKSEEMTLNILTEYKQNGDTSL
P2Y purinoceptor 6, sequence (Q63371 whole entry): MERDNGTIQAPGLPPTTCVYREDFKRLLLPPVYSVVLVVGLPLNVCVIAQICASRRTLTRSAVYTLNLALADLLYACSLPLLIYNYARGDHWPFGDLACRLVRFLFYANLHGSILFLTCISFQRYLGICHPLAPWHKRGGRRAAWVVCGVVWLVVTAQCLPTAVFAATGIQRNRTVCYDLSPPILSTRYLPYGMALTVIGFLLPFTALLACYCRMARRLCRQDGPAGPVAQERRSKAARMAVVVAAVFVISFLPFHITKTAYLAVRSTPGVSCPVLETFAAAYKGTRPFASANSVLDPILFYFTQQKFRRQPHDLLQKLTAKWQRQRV
P2Y purinoceptor 4, sequence (P51582 whole entry): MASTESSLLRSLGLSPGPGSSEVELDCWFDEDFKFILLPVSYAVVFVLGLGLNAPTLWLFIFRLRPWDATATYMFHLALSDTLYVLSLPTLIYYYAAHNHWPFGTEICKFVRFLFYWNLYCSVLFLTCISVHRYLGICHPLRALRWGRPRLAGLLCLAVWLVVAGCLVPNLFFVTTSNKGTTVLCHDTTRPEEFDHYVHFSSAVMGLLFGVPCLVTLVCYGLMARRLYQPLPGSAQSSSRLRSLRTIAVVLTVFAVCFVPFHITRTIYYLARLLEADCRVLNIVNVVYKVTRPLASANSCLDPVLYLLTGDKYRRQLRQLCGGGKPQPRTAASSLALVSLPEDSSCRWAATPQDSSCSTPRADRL
P2Y purinoceptor 1 (Rattus norvegicus), sequence (P49651 whole entry): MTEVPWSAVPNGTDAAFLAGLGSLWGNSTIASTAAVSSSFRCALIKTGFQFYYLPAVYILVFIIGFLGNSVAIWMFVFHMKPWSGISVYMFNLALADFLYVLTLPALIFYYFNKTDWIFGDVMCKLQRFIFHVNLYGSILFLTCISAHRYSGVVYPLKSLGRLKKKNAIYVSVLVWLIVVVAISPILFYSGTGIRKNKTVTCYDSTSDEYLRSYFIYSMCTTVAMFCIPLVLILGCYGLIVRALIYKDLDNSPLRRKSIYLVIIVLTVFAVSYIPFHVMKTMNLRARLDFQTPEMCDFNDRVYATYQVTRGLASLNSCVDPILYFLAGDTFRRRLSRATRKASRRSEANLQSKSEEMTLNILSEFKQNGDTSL
P2Y purinoceptor 1 (Rattus norvegicus, UniProt P49651), sequence (P49651 whole entry): as above
P2Y purinoceptor 2, sequence (P41231 whole entry): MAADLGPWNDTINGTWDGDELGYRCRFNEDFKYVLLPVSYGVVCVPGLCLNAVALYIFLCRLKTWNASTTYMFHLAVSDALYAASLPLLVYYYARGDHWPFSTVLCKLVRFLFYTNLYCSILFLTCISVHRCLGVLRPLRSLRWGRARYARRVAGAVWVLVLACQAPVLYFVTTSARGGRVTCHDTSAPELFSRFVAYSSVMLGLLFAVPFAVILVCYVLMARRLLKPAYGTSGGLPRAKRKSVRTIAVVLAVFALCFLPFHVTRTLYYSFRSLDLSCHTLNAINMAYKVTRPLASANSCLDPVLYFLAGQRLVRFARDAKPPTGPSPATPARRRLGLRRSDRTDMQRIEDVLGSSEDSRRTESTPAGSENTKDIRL

With `BP(=O)(OC[C@H]1O[C@@H](n2cnc3c(N)ncnc32)[C@H](O)[C@@H]1O)OP(=O)(O)CP(=O)(O)O` (some centres undefined), the half-maximal effective concentration (EC50) entry on P2Y purinoceptor 1 [1] is “Not Active”.
Consider `CSc1nc(N)c2ncn([C@@H]3O[C@H](COP(=O)(O)OP(=O)(O)O)[C@@H](O)[C@H]3O)c2n1`, for which the pKa in data set [2] came to 6.5.
As to `BP(=O)(OC[C@H]1O[C@@H](n2cnc3c(N)nc(SC)nc32)[C@H](O)[C@@H]1O)OP(=O)(O)OP(=O)(O)O` (single isomer, unassigned; diastereomer A) [listing 1 of 2 here], the half-life was 1400 h in data set [3] and 5.9 h in [5]. Further, the Stability entry in [4] was “Unstable”. The remaining at 0.2 h in the data set with alkaline phosphatase amounted to 40%. Further, the EC50 at P2Y purinoceptor 1 [6] came to 0.028 µM.
For the molecule `BP(=O)(OC[C@H]1O[C@@H](n2cnc3c(N)nc(SC)nc32)[C@H](O)[C@@H]1O)OP(=O)(O)CP(=O)(O)O` (single isomer, unassigned; diastereomer A), in the data set with Serum [7], the Stability entry was “Stable”. In addition, the EC50 entry at P2Y purinoceptor 6 (1321-n1) is given as “Not Active”.
For `BP(=O)(OC[C@H]1O[C@@H](n2cnc3c(N)nc(SC)nc32)[C@H](O)[C@@H]1O)OP(=O)(O)OP(=O)(O)O` (single isomer, unassigned; diastereomer A) [listing 2 of 2 here], in [8], the Activity was 14%. The fold change (FC) in data set [9] was 9.
On to `BP(=O)(OC[C@H]1O[C@@H](n2cnc3c(N)ncnc32)[C@H](O)[C@@H]1O)OP(=O)(O)CP(=O)(O)O` (single isomer, unassigned; diastereomer B), for which, in data set [10], the half-life was 19 h. In data set [11], the Stability result is listed as “Stable”.
Take `BP(=O)(OC[C@H]1O[C@@H](n2cnc3c(N)nc(SC)nc32)[C@H](O)[C@@H]1O)OP(=O)(O)CP(=O)(O)O` (single isomer, unassigned; diastereomer B): the half-life in data set [10] was 14.5 h. The half-life at 40000 µM in data set [12] was 71.9 h. Moreover, the EC50 on P2Y purinoceptor 1 [13] amounted to 17.2 µM. In addition, the Stability result in data set [11] was “Stable”.
On to `BP(=O)(OC[C@H]1O[C@@H](n2cnc3c(N)nc(SC)nc32)[C@H](O)[C@@H]1O)OP(=O)(O)OP(=O)(O)O` (single isomer, unassigned; diastereomer B), for which the Activity in data set [8] came to 59%.
With `Nc1ncnc2c1ncn2[C@@H]1O[C@H](COP(=O)(O)OP(=O)(O)O)[C@@H](O)[C@H]1O` [ADENOSINE DIPHOSPHATE], the EC50 on P2Y purinoceptor 1 [13] was found to be 0.1 µM.
Consider `Nc1ncnc2c1ncn2[C@@H]1O[C@H](COP(=O)(O)OP(=O)(O)OP(=O)(O)O)[C@@H](O)[C@H]1O` [ADENOSINE TRIPHOSPHATE], for which the t1/2 was determined as 3.6 h in the data set with Serum [14] and 7.7 h in the data set on Serum [7].
Turning to `O=c1ccn([C@@H]2O[C@H](COP(=O)(O)OP(=O)(O)OP(=O)(O)O)[C@@H](O)[C@H]2O)c(=O)[nH]1` [URIDINE TRIPHOSPHATE], the results for the EC50 on P2Y purinoceptor 4 and on P2Y purinoceptor 2 were 0.48 µM and 0.64 µM, respectively.
With `O=c1ccn([C@@H]2O[C@H](COP(=O)(O)OP(=O)(O)O)[C@@H](O)[C@H]2O)c(=O)[nH]1` [URIDINE_DIPHOSPHATE], the concentration giving a half-maximal response (EC50) at P2Y purinoceptor 6 (read-out: EC50) amounted to 0.2 µM.

Source of the values: ChEMBL document CHEMBL1137702, “Identification of hydrolytically stable and selective P2Y(1) receptor agonists” (Eur J Med Chem, 2009).
